Where a SMILES comes first, the peptide text is derived from it. Bridges are numbered along the chain shown (N, C = ends). The star is where a group is joined. DOTA = O=C(O)CN1CCN(CC(=O)O)CCN(CC(=O)*)CCN(CC(=O)O)CC1
What was measured:
[1] = tested on: U87MG human glioblastoma cells; assay: Cell efflux; assay type: cell-based; conditions: after 2 h efflux incubation
In short: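 Cells seeded at 2.5×10^5/well 24 h ahead, then loaded with 370 kBq/well radiotracer for 2 h at 37°C to allow internalization. After two PBS washes, cells were kept in culture medium for 15, 30, 60 and 120 min, washed three times with PBS and detached with 0.25% trypsin/0.02% EDTA. Cell-bound activity was gamma counted and expressed as % of added dose after decay correction. Two experiments, triplicate wells.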

[2] = assay type: physicochemical; conditions: pH 7.4
in vivo = conditions: female, athymic nude, mouse, 7.4 MBq, total radioactivity
Probe stability in PBS = assay type: physicochemical; conditions: PBS pH 7.4, 37°C, 3.7 MBq in 0.5 mL, HPLC
In short: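 Radiolabeled peptide (3.7 MBq) was added to 0.5 mL PBS and held at 37°C for 1, 6 and 24 h. At each time an aliquot was taken and radiochemical purity was measured by radio-HPLC on a C18 reversed-phase column, with UV at 214/254 nm. Results are given as % intact tracer.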

NCCCC[C@@H]1NC(=O)[C@@H]2CCCN2C(=O)[C@H](CC(N)=O)NC(=O)[C@H](CO)NC(=O)[C@H](CC(N)=O)NC(=O)CNC(=O)[C@@H](NC(=O)CN2CCN(CC(=O)O)CCN(CC(=O)O)CCN(CC(=O)O)CC2)CSSC[C@@H](C(N)=O)NC(=O)[C@H](CO)NC1=O [^64Cu-DOTA-GX1, metal not drawn] ({DOTA}-CGNSNPKSC-NH2; disulfide 1-9; N-terminus and C-terminus assumed)
radioactivity still associated with the cells [1]: 76%
octanol/water partition coefficient (log P) [2]: −2.42±0.003
tissue uptake at 24 h (in vivo; U87MG tumor uptake (biodistribution)): 6.46 ± 0.29 %ID/g
tissue uptake at 24 h (in vivo; liver uptake (biodistribution)): 5.03 ± 0.14 %ID/g
percentage of intact tracer in PBS (Probe stability in PBS; 6 h incubation): more than 95%
percentage of intact tracer in PBS (Probe stability in PBS; 24 h incubation): more than 91%

Source: paper PMC3629956 (Molecular imaging and biology : MIB : the official …, 2012)
